Screening data from PubChem BioAssay.
Compounds with a hit are over-represented: about 2% of the library has one in this group of screens.
PAD4 inh: human PAD4 inhibitors, primary screen, biochemical, fluorescence polarization, 1536-well format | recombinant PAD4, RCA probe fluorescence polarization | inhibition, % at 6.36 µM | hit rate 0.41% among 330,000;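 active means percent inhibition above a cutoff equal to the mean of all tested compounds plus 3 SD, cut at about 15% in these data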;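 further: 0% = PAD4 with RCA probe and DMSO and 100% = probe without PAD4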
GSTO1 counter: inhibitors of recombinant GSTO1, primary screen, counter-screen for RBBP9 inhibitor project, biochemical, fluorescence polarization | Glutathione S-transferase omega-1 (Homo sapiens), P78417 | inhibition, % at 5.96 µM | hit rate 1.1% among 300,000 | activity-based probe fluorescence polarization;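 active means inhibition above the campaign mean inhibition plus 3 SD, cut at about 35% in these data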;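 further: 0% = GSTO1-1 with DMSO and 100% = wells lacking GSTO1-1 enzyme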
Target sequence (P78417 whole entry, looked up): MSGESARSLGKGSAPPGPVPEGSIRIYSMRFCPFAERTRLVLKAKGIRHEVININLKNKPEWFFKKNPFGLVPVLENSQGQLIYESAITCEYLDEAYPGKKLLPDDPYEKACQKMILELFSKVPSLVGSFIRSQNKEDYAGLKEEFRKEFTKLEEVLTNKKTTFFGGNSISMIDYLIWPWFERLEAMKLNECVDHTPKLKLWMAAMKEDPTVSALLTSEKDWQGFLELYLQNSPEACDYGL
Apaf-1 inh: inhibitors of human Apaf-1 apoptosome, primary screen, biochemical, DEVD-Rh110 fluorescence, uHTS. Apoptotic protease-activating factor 1 (Homo sapiens), O14727. reconstituted apoptosome caspase-3 activity. inhibition, % at 20 µM. hit rate 0.71% among 330,000. AID 489030, 2010; active means inhibition of at least 40% at 20 µM;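 further: plate controls were DMSO wells for no effect and DEVD-CHO caspase inhibitor wells for full effect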
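detection = Rh110 fluorescence intensity | test system = biochemical Apaf-1 apoptosome reconstitution | also added = cytochrome c and DEVD-Rh110 substrate | schedule = 30 min plus 50 min, RT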
PP5 primary: PP5 phosphatase inhibitors, primary screen, biochemical, fluorescence | Serine/threonine-protein phosphatase 5 (Homo sapiens), P53041 | purified PP5c, OMFP substrate fluorescence | inhibition, % at 6.7 µM | AID 1987, 2009 | hit rate 0.18% among 320,000;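 active means inhibition above the campaign's mean inhibition across all tested compounds plus 3 SD, cut at about 9.5% in these data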;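 further: 0% = DMSO only and 100% = 100 µM cantharidin control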
Fh CTSL1 inh: Fasciola hepatica cathepsin L1 inhibitors, primary screen, counter-screen for PFM18AAP inhibitor project, biochemical, QFRET, fluorogenic peptide substrate; recombinant F. hepatica cathepsin L1, Z-Leu-Arg-MCA fluorescence; inhibition, % at 5.96 µM; hit rate 0.49% among 300,000;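 active means inhibition above the mean of all tested compounds plus 3 SD, set per screening campaign, cut at about 17% in these data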;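 further: 0% = plate median of test compound wells and 100% = 1 µM Z-Phe-Ala-diazomethylketone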
UCH37 inh: inhibitors of human UCH37 deubiquitinase, primary screen, biochemical, Ub-AMC cleavage, fluorescence; AID 588478, 2011; purified proteasome/UCH37; inhibition, % (no concentration beside the values); hit rate 0.33% among 330,000; Ubiquitin carboxyl-terminal hydrolase isozyme L5 (Homo sapiens), Q9Y5K5;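 active means mean inhibition over replicate wells above about 20%, limit read from the data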;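 further: 0% = compound-free wells with enzyme and 100% = wells lacking proteasome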
Target sequence (Q9Y5K5 whole entry, looked up): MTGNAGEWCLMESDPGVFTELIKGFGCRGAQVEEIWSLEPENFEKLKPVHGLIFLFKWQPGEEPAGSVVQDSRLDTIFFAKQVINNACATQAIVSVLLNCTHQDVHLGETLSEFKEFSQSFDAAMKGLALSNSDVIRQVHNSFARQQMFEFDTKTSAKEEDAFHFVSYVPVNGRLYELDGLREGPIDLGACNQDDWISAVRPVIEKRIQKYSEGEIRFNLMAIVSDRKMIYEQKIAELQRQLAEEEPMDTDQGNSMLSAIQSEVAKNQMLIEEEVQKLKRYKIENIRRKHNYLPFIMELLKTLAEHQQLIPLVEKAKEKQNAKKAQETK
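Material: Human UCH37 enzyme supplied as purified proteasome complex | Schedule: 30 min preincubation with enzyme, 25 min cleavage at room temperature | Detection: AMC fluorescence 355/460 nm | Measure: % inhibition of Ub-AMC cleavage fluorescence | Controls: Wells without proteasome as full block, compound-free enzyme plus substrate as uninhibited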
* = called active by the depositor; ! = repeats disagree.

COC(=O)C1=C(c2ccccc2OCc2ccccc2)C[C@@H]2CC[C@H]1N2C(=O)NC1CCN(Cc2ccccc2)CC1 was read as PAD4 inh 2, Apaf-1 inh 39, PP5 primary 3 and UCH37 inh 7.
Screening Fc1ccc(C(OCCN2CCN(CCCc3ccccc3)CC2)c2ccc(F)cc2)cc1 returned PAD4 inh -3, GSTO1 counter 1, Apaf-1 inh 56*, PP5 primary 0, Fh CTSL1 inh 1 and UCH37 inh 4.
Screening Nc1c(C(=O)NCCN2CCOCC2)c2nc3ccccc3nc2n1Cc1ccccc1 returned PAD4 inh -17, GSTO1 counter 4, Apaf-1 inh 82*, PP5 primary 3, Fh CTSL1 inh -1 and UCH37 inh -292.
`CC(=O)OC1(c2ccccc2)CC(C(C)(C)C)CN(C(C)(C)C)C1` (configuration not stated) gave PAD4 inh 0, GSTO1 counter 3, Apaf-1 inh -1, PP5 primary 0, Fh CTSL1 inh 35* and UCH37 inh 1.
CCN(CC)c1ccc(C=Nc2sc3c(c2C#N)C2CCN3CC2)c(O)c1 was read as UCH37 inh 8.
For c1ccc2c(c1)[nH]c1cnccc12 the results were PAD4 inh -6, GSTO1 counter -1, Apaf-1 inh -9, PP5 primary 2, Fh CTSL1 inh 4 and UCH37 inh -113.
`O=C1NC(=O)N(Cc2ccccc2)C(=O)/C1=C\N1CCCc2ccccc21` gave PAD4 inh -14, GSTO1 counter 38*, Apaf-1 inh 2, PP5 primary 1, Fh CTSL1 inh -2 and UCH37 inh 0.
`CCOc1cc(C=C2C(=O)NC(=O)NC2=O)cc([N+](=O)[O-])c1O` gave PAD4 inh -4, GSTO1 counter -1, Apaf-1 inh -3, PP5 primary 4, Fh CTSL1 inh -1 and UCH37 inh 26*.
`O=C1NC(=O)N(c2ccc(F)cc2)C(=O)/C1=C/c1ccsc1` gave PAD4 inh -10, GSTO1 counter -12, Apaf-1 inh 3, PP5 primary -6, Fh CTSL1 inh 35* and UCH37 inh 4.
Screening CC(=O)OC1(c2ccccc2)CCN(C)CC1(C)C (configuration not stated) returned PAD4 inh -1, GSTO1 counter 5, Apaf-1 inh -15, PP5 primary 1, Fh CTSL1 inh 1 and UCH37 inh 3.
CC(Cl)(Cl)C(=NP(=S)(N1CCOCC1)N1CCOCC1)N1CCOCC1 was read as UCH37 inh 1.
Screening O=C1NC(=O)N(CCC2=CCCCC2)C(=O)/C1=C/c1ccc(O)cc1 returned PAD4 inh -2, GSTO1 counter 35*, Apaf-1 inh 0, PP5 primary -1, Fh CTSL1 inh 3 and UCH37 inh 4.
`Fc1ccc(C(OCCN2CCCC2)c2ccc(Br)cc2)cc1` (configuration not stated) gave PAD4 inh -2, GSTO1 counter -1, Apaf-1 inh 12, PP5 primary 1, Fh CTSL1 inh -3 and UCH37 inh 1.
Screening COCCNC(=O)c1c(N)n(Cc2ccco2)c2nc3ccccc3nc12 returned PAD4 inh -7, GSTO1 counter 21, Apaf-1 inh 10, PP5 primary 2, Fh CTSL1 inh 1 and UCH37 inh inactive.
`COC(=O)C1=C(c2ccc(F)cc2OCc2ccccc2)C[C@@H]2CC[C@H]1N2C(=O)NCc1ccccc1OC` gave PAD4 inh 0, Apaf-1 inh 20, PP5 primary 2 and UCH37 inh 1.
For Cc1cccc(N2C(=O)/C(=C/c3ccc(N4CCN(C)CC4)o3)C(=O)NC2=S)c1C the results were PAD4 inh -4, GSTO1 counter -7, Apaf-1 inh 3, PP5 primary 2, Fh CTSL1 inh -1 and UCH37 inh 22*.
Screening CC1=CC(=C2C(=O)NC(=O)NC2=O)C=C(C(F)(F)F)N1C(C)C returned PAD4 inh -2, GSTO1 counter -1, Apaf-1 inh 3, PP5 primary 4, Fh CTSL1 inh 0 and UCH37 inh 14.
Screening Nc1c(C(=O)NCCc2ccccc2)c2nc3ccccc3nc2n1CCN1CCOCC1 returned PAD4 inh -2, GSTO1 counter 10, Apaf-1 inh 8, PP5 primary 6, Fh CTSL1 inh 9 and UCH37 inh -185.
Screening Cc1ccc(CN2C(=O)NC(=O)C3(Cc4c(nc5ccccn5c4=O)N4CCCCCC43)C2=O)cc1 (configuration not stated) returned PAD4 inh 7, GSTO1 counter 36*, Apaf-1 inh 34, PP5 primary 2, Fh CTSL1 inh 1 and UCH37 inh -19.
`COC(=O)C1=C(c2ccc(Cl)c(C(F)(F)F)c2)C[C@@H]2CC[C@H]1N2C(=O)N1CCC(O)(c2ccc(Cl)cc2)CC1` gave PAD4 inh 6, Apaf-1 inh 21 and UCH37 inh 3.
Screening Cc1ccccc1-n1c(O)c(/C=N/c2nccs2)c(=O)[nH]c1=O returned PAD4 inh -4, GSTO1 counter 11, Apaf-1 inh 0, PP5 primary 2, Fh CTSL1 inh 17*! and UCH37 inh 3.
Cc1c(N=Nc2c(O)n(C)c(=O)n(C)c2=O)c(=O)n(-c2ccccc2)n1C was read as PAD4 inh 0, GSTO1 counter 39*, Apaf-1 inh -10, PP5 primary -1, Fh CTSL1 inh 2 and UCH37 inh 3.
For CCCCCC[N+](=O)[O-] the results were PAD4 inh -3, Apaf-1 inh -6, PP5 primary 1 and UCH37 inh -2.
Cc1ccccc1N1C(=O)NC(=O)/C(=C\c2cc(Br)c(N3CCOCC3)o2)C1=O was read as PAD4 inh -3, GSTO1 counter 6, Apaf-1 inh -15, PP5 primary 3, Fh CTSL1 inh 7 and UCH37 inh 23*.
For Cn1c(=O)c2c(nc(N/N=C/c3c(O)n(-c4ccccc4)c(=S)[nH]c3=O)n2C)n(C)c1=O the results were PAD4 inh -6, GSTO1 counter 8, Apaf-1 inh 8, PP5 primary -3, Fh CTSL1 inh 4 and UCH37 inh 21*.
Cc1ccccc1N1C(=O)/C(=C/c2ccco2)C(=O)NC1=S was read as PAD4 inh -11, GSTO1 counter 36*, PP5 primary 4 and Fh CTSL1 inh 2.
For O=C1NC(=O)N(Cc2ccccc2)C(=O)/C1=C\c1ccco1 the results were PAD4 inh -22, GSTO1 counter 18, Apaf-1 inh 14, PP5 primary 0, Fh CTSL1 inh 4 and UCH37 inh 1.
Brc1ccc(CN2CCNCC2)s1 was read as PAD4 inh -1, GSTO1 counter -1, Apaf-1 inh -19, PP5 primary -1, Fh CTSL1 inh 0 and UCH37 inh 4.
For NCCNc1ccc([N+](=O)[O-])c2cccnc12 the results were PAD4 inh -11, GSTO1 counter 13, Apaf-1 inh 9, PP5 primary 3, Fh CTSL1 inh 1 and UCH37 inh 9.
